Reference: ChEMBL document CHEMBL1133083, “Synthesis and immunosuppressive activity of 2-substituted 2-aminopropane-1,3-diols and 2-aminoethanols” (2000)

Assays:
Rattus norvegicus [1] = species: Rattus norvegicus; assay: Lymphocyte-decreasing effect against F344 rats.; format: functional; settings: for ED50: read-out: ID50 (the source's name)
Method in brief: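 F344 rats aged 5 weeks were dosed intraperitoneally in 20% hydroxypropyl-β-cyclodextrin. Peripheral blood was taken 24 h later and total lymphocytes counted by lymphocyte gating. ID₅₀/ID₈₀ is the lowest dose lowering the lymphocyte count by 50% or 80% of the vehicle-treated control.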

Rattus norvegicus [2] = assay: Immunosuppressive activity against skin allograft in F344 recipient (rat) from LEW donor (rat) at a concentration of 10 mg/kg; format: functional
Method in brief: (§1)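 MHC-compatible skin allograft: LEW (RT1^l) donor skin to F344 (RT1^lv1) recipients, all rats 4-6 weeks old. Full-thickness 2.0 × 2.0 cm grafts were placed on the recipient's lateral thorax under sterile bactericidal gauze. Read-out was mean survival time in days ± SE, with four animals per group. Deaths were scored as toxic.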

Rattus norvegicus [3] = assay: Immunosuppressive activity against skin allograft in F344 recipient (rat) from LEW donor (rat) at a concentration of 3 mg/kg; format: functional; method in brief: as §1
Rattus norvegicus [4] = species: Rattus norvegicus; assay: T cell-decreasing effect in spleen cells of WKAH rat which were injected into foot-pad of LEW rat.; format: functional; settings: read-out: ID50 (the source's name)
Method in brief: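 T-cell decrease was measured in the popliteal node gain model: WKAH spleen cells (5 × 10⁶) injected into the LEW rat footpad, with oral dosing for 4 days from the day of injection. Blood T-cells were counted by two-colour flow cytometry with FITC anti-rat CD3 (1F4) and PE anti-rat CD45RA (OX-33). Value is ID₅₀ (mg/kg).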

Rattus norvegicus [5] = species: Rattus norvegicus; assay: Immunosuppressive activity against LEW rats injected with spleen cells of WKAH rat in Popliteal Lymph Node Gain Assay.; format: functional; settings: read-out: ID50 (the source's name)
Method in brief: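 Popliteal lymph node gain: WKAH rat (RT1^k) spleen cells, 5 × 10⁶, injected into footpad of LEW rats (RT1^l) to enlarge the draining popliteal node. Compound given orally for 4 days starting on the day of cell injection, then popliteal node weighed. Value is ID₅₀ (mg/kg).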

Rattus norvegicus [6] = assay: Immunosuppressive activity against skin allograft in F344 recipient (rat) from LEW donor (rat) at a concentration of 0.3 mg/kg; format: functional; method in brief: as §1
Rattus norvegicus [7] = assay: Immunosuppressive activity against skin allograft in F344 recipient (rat) from LEW donor (rat) at a concentration of 1 mg/kg; format: functional; method in brief: as §1
Rattus norvegicus [8] = assay: Immunosuppressive activity against skin allograft in F344 recipient (rat) from LEW donor (rat) at a concentration of 3 mg/kg; Toxic; format: functional, organism-based; design: dose 3 mg/kg
Rattus norvegicus [9] = assay: Immunosuppressive activity against skin allograft in F344 recipient (rat) from LEW donor (rat) at a concentration of 0.1 mg/kg; format: functional; method in brief: as §1
Rattus norvegicus [10] = assay: Immunosuppressive activity against skin allograft in F344 recipient (rat) from LEW donor (rat) at a concentration of 10 mg/kg; Toxic; format: functional, organism-based; design: dose 10 mg/kg
Rattus norvegicus [11] = assay: Immunosuppressive activity against skin allograft in F344 recipient (rat) from LEW donor (rat) at a concentration of 30 mg/kg; format: functional; method in brief: as §1

Row | SMILES | ID80 (Rattus norvegicus [1]) [mg/kg] | ED50 (Rattus norvegicus [1]) [mg/kg] | ED50 (Rattus norvegicus [4]) [mg/kg] | ED50 (Rattus norvegicus [5]) [mg/kg] | MST (Rattus norvegicus [7]) [days] | also measured
1 | CCc1ccc(CCCCCCCCC(N)(CO)CO)cc1.Cl | >3 | > 3 |  |  |  | MST (Rattus norvegicus [2]): 8.6 days; MST (Rattus norvegicus [3]): 8.5 days
2 | CCCCCCCCc1ccccc1CCC(N)(CO)CO.Cl | >3 | > 3 |  |  |  | 
3 | CCCCCCCCc1ccc(CCC(N)(CO)C(=O)O)cc1 (stereo unspecified) |  |  | > 10 | > 10 |  | 
4 | CCCCCCCCCCCCCCc1ccc(CCC(N)(CO)CO)cc1.Cl | >3 | 1 |  |  |  | 
5 | CCCCCCCCCCCc1ccc(CCC(N)(CO)CO)cc1.Cl | 0.1 | 0.1 |  |  | 39.3 | MST (Rattus norvegicus [6]): 23.3 days; MST (Rattus norvegicus [8]): Toxic
6 | Cl.NC(CO)(CO)CCCCCCCCCCc1ccccc1 | 1 | 0.3 |  |  | 27 | MST (Rattus norvegicus [9]): 11.5 days; MST (Rattus norvegicus [6]): 21.5 days; MST (Rattus norvegicus [8]): Toxic
7 | CCCCCCCOc1ccc(CCC(N)(CO)C(C)C)cc1.Cl (stereo unspecified) |  |  | 4.5 |  |  | 
8 | CCCCCCCOc1ccc(CCC(N)(CO)CCO)cc1 (stereo unspecified) |  |  | 0.055 | 0.038 |  | 
9 | CCCCCCCCc1ccc(CCC(N)(CO)CO)s1.Cl | >3 | 1 |  |  | 17.3 | MST (Rattus norvegicus [6]): 13 days; MST (Rattus norvegicus [3]): 21 days
10 | CCCCCCCOc1ccc(CC[C@](N)(CO)CCO)cc1.Cl |  |  | 4.2 | 4.2 |  | 
11 | CCCCCCCCCCCCCCC(N)(CO)CO.Cl | 0.3 | 0.3 |  |  | 37.3 | MST (Rattus norvegicus [9]): 13.8 days; MST (Rattus norvegicus [6]): 26.5 days; MST (Rattus norvegicus [10]): Toxic; MST (Rattus norvegicus [3]): 45.5 days
12 | CCCCCCCOc1ccc(CC[C@@](C)(N)CO)cc1.Cl |  |  | 0.0092 |  |  | 
13 | CCCCCCCCc1cccc(CCC(N)(CO)CO)c1.Cl | >3 | > 3 |  |  |  | 
14 | CCCCCCCCCc1ccc(CCC(N)(CO)CO)cc1.Cl | 0.1 | 0.03 |  |  | 32 | MST (Rattus norvegicus [6]): 23 days; MST (Rattus norvegicus [8]): Toxic
15 | CCCCCCCC(=O)c1ccc(CCC(N)(CO)CO)cc1 | 0.3 | 0.03 |  |  | 32.5 | MST (Rattus norvegicus [9]): 19.8 days; MST (Rattus norvegicus [6]): 25.5 days; MST (Rattus norvegicus [8]): Toxic
16 | CCCCCCCC(O)c1ccc(CCC(N)(CO)CO)cc1 (stereo unspecified) | 0.3 | 0.1 |  |  |  | 
17 | CCCCCCCCc1ccc(CCC(C)(N)CCO)cc1.Cl (stereo unspecified) |  |  | > 10 | > 10 |  | 
18 | CCCCCCCCCCCCc1ccc(CCC(N)(CO)CO)cc1.Cl | 1 | 0.1 |  |  | 40.5 | MST (Rattus norvegicus [9]): 12 days; MST (Rattus norvegicus [6]): 22.8 days; MST (Rattus norvegicus [10]): Toxic; MST (Rattus norvegicus [3]): 53 days
19 | CCCCCCCCc1ccc(CCC(N)CO)cc1.Cl (stereo unspecified) |  |  | > 10 | > 10 |  | 
20 | CCCCCCCCc1ccc(CCC(N)(CO)CCO)cc1 (stereo unspecified) |  |  | 0.12 | 0.009 |  | 
21 | C=CCC(N)(CO)CCc1ccc(OCCCCCCC)cc1 (stereo unspecified) |  |  | 3.1 | 1.9 |  | 
22 | CCCCCCCOc1ccc(CCC(N)(CC)CO)cc1.Cl (stereo unspecified) |  |  | 0.044 |  |  | 

Row | SMILES | ID80 (Rattus norvegicus [1]) [mg/kg] | ED50 (Rattus norvegicus [1]) [mg/kg] | ED50 (Rattus norvegicus [4]) [mg/kg] | ED50 (Rattus norvegicus [5]) [mg/kg] | MST (Rattus norvegicus [7]) [days] | also measured
23 | CCCCCCCSc1ccc(CCC(N)(CO)CO)cc1 | 0.03 | 0.03 |  |  | 44.5 | MST (Rattus norvegicus [9]): 22.3 days; MST (Rattus norvegicus [6]): 36 days; MST (Rattus norvegicus [8]): Toxic
24 | CCCCCCCCCCc1ccc(C(N)(CO)CO)cc1.Cl | >3 | 0.3 |  |  |  | 
25 | CCCCCCCCc1ccc(CCC(N)(CCO)CCO)cc1 |  |  | > 10 | > 10 |  | 
26 | CCCCCCC/C(=N\O)c1ccc(CCC(N)(CO)CO)cc1 | 1 | 0.03 |  |  |  | 
27 | CCCCCCCc1ccc(CCC(N)(CO)CO)cc1.Cl | 0.3 | 0.1 |  |  |  | 
28 | CCCCc1ccc(CCCCCCC(N)(CO)CO)cc1.Cl | 1 | 0.3 |  |  |  | MST (Rattus norvegicus [2]): 13.5 days; MST (Rattus norvegicus [3]): 9.8 days
29 | CCCCCCCCCCCCCc1ccc(CCC(N)(CO)CO)cc1.Cl | 1 | 0.03 |  |  |  | 
30 | CCCCCCCc1ccc(CCCC(N)(CO)CO)cc1.Cl | >3 | > 3 |  |  |  | MST (Rattus norvegicus [2]): 10.5 days; MST (Rattus norvegicus [3]): 9 days
31 | C/C=C/C[C@@H](C)[C@@H](O)[C@H]1C(=O)N[C@@H](CC)C(=O)N(C)CC(=O)N(C)[C@@H](CC(C)C)C(=O)N[C@@H](C(C)C)C(=O)N(C)[C@@H](CC(C)C)C(=O)N[C@@H](C)C(=O)N[C@H](C)C(=O)N(C)[C@@H](CC(C)C)C(=O)N(C)[C@@H](CC(C)C)C(=O)N(C)[C@@H](C(C)C)C(=O)N1C [CYCLOSPORINE] | >30 | > 30 | > 30 |  | 8 | MST (Rattus norvegicus [3]): 10.8 days; MST (Rattus norvegicus [11]): 19.8 days
32 | CCCCCCCOc1ccc(CC[C@@](N)(CO)CCO)cc1.Cl |  |  | 0.018 | 0.017 |  | 
33 | CCCCCCCOc1ccc(CCC(N)(CO)CCCC)cc1 (stereo unspecified) |  |  | > 10 | > 10 |  | 
34 | CCCCCCCCc1ccc(CCC(N)(CO)CCCO)cc1.Cl (stereo unspecified) |  |  | 0.021 | 0.085 |  | 
35 | CCCCCCCOc1ccc(CC[C@@](N)(CO)CCC)cc1 |  |  | 4.4 |  |  | 
36 | CCCCCCCN(C)c1ccc(CCC(N)(CO)CO)cc1.Cl | 1 | 1 |  |  | 21.3 | MST (Rattus norvegicus [10]): Toxic; MST (Rattus norvegicus [3]): 29 days
37 | CCCCCCCCCCc1ccc(CCC(N)(CO)CO)cc1.Cl | 0.1 | 0.1 |  |  | 48 | MST (Rattus norvegicus [9]): 20 days; MST (Rattus norvegicus [6]): 37.8 days; MST (Rattus norvegicus [8]): Toxic
38 | CCCCCCCOc1ccc(CC[C@](N)(CO)CCC)cc1 |  |  | > 10 | > 10 |  | 
39 | CCCCCCCOc1ccc(CCC(N)(CO)CCC)cc1 (stereo unspecified) |  |  | 7.3 |  |  | 
40 | CCCCCCCOc1ccc(CCC(N)(CO)CO)cc1.Cl | 0.1 | 0.03 | 0.014 |  | 33.8 | MST (Rattus norvegicus [9]): 15 days; MST (Rattus norvegicus [6]): 23.5 days; MST (Rattus norvegicus [10]): Toxic; MST (Rattus norvegicus [3]): 39.5 days
41 | CCCCCCCCCc1ccc(CC(N)(CO)CO)cc1.Cl | >3 | > 3 |  |  |  | MST (Rattus norvegicus [2]): 11.8 days; MST (Rattus norvegicus [3]): 9.8 days
42 | CCCCCCc1ccc(CCCCC(N)(CO)CO)cc1 | >3 | > 3 |  |  |  | MST (Rattus norvegicus [2]): 18.8 days; MST (Rattus norvegicus [3]): 13.8 days
43 | CCCCCCCCc1ccc(CCC(N)(CO)CO)cc1.Cl [FINGOLIMOD HYDROCHLORIDE] | 0.1 | 0.03 | 0.024 | 0.0097 | 39.5 | MST (Rattus norvegicus [9]): 25.3 days; MST (Rattus norvegicus [6]): 31.3 days; MST (Rattus norvegicus [10]): Toxic; MST (Rattus norvegicus [3]): 52 days
